Experiments:
Thioredoxin reductase 3 [1] = target: T1, Thioredoxin reductase 3 (Homo sapiens, UniProt Q86VQ6); assay: Inhibition of thioredoxin reductase
T1 sequence (Q86VQ6 whole entry): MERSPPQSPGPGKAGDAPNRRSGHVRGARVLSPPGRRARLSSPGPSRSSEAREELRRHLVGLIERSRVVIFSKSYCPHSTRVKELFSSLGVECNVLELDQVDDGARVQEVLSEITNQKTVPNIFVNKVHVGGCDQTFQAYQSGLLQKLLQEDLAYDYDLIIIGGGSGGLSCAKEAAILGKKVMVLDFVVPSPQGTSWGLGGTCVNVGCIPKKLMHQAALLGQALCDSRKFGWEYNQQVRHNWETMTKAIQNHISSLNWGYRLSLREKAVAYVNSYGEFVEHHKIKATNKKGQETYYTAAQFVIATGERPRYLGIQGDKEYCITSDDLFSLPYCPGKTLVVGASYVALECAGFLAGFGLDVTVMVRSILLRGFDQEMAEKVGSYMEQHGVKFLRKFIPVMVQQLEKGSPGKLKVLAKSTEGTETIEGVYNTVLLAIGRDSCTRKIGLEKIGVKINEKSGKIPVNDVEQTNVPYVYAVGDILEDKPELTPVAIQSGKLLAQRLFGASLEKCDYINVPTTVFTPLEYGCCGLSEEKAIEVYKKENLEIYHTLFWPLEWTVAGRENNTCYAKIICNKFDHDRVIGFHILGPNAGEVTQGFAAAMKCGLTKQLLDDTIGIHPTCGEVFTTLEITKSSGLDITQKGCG
Procedure, shortened: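 TrxR-only activity in HE buffer (100 mM HEPES pH 7.2, 5 mM EDTA) with 1.0 μM TrxR, 10 mM DTNB, 1 mM NADPH and inhibitor (final). Compound and enzyme added first, reaction started with NADPH/DTNB at 37 °C. OD 412 nm read every 10 s for initial linear rates. IC50 is 50% inhibition of thionitrobenzoate formation.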

Thioredoxin reductase 3 [2] = target: T1, Thioredoxin reductase 3; assay: Inhibition of thioredoxin reductase in the presence of thioredoxinand insulin
Procedure, shortened: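 Insulin reduction coupled to Trx/TrxR, final concentrations: 100 mM HEPES pH 7.2, 5 mM EDTA, 1 mM NADPH, 1.0 μM TrxR, 0.8 μM Trx, 2.5 mg/mL bovine insulin plus inhibitor. 30 min at 37 °C, stopped with 6 M guanidine HCl/50 mM Tris pH 8.0/10 mM DTNB, absorbance at 412 nm. IC50 for 50% inhibition of thionitrobenzoate formation.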

**Q.** Which IC50 (Thioredoxin reductase 3 [1]) does the source give for `OCC1O[C@@H]2O[C@@H]3C(C[Te]c4ccccc4)O[C@H](O[C@@H]4C(CO)O[C@H](O[C@@H]5C(CO)O[C@H](O[C@@H]6C(CO)O[C@@H](O[C@@H]7C(CO)O[C@H](O[C@@H]8C(CO)O[C@H](O[C@H]1C(O)C2O)C(O)C8O)C(O)C7O)C(O)C6O)C(O)C5O)C(O)C4O)C(O)C3O` (some centres not stated) here?
**A.** 17.8 µM

**Q.** What about the IC50 (Thioredoxin reductase 3 [2]) of the same compound?
**A.** 18 µM
